SMILES strings stand for the structures.

The first assay relates to Leishmania infantum. As to the kind of experiment: In Vitro evaluation for the percentage of activity towards Leishmania infantum at 3.13 uM Concentration; Toxic upon mouse primary peritoneal macrophages. Format: functional, organism-based.
Conditions: not given
An outline of the steps: (§1)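 Starch-stimulated mouse peritoneal macrophages, 30 000/well, infected after 24 h with spleen-derived L. infantum amastigotes (10:1) together with 2-fold drug dilutions (12.5–1.56 µM). Incubated 7 days at 37 °C, 5% CO2. Wright-stained slides scored microscopically as % reduction of total parasite load or of infected macrophages. Uninfected treated cultures judged microscopically for macrophage toxicity.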
Take `COc1ccc2nc3cc(Cl)ccc3c(NCCCCNCCCNc3c4ccc(Cl)cc4nc4ccc(OC)cc34)c2c1`: the Cytotoxicity result was “Toxic”.

A further assay relates to Leishmania infantum. As to the kind of experiment: Percentage of activity against Leishmania infantum at 6.25 uM; Toxic upon mouse primary peritoneal macrophages. Format: functional, organism-based.
Conditions: not given
An outline of the steps: as §1
`COc1ccc2nc3cc(Cl)ccc3c(NCCCCNCCCNc3c4ccc(Cl)cc4nc4ccc(OC)cc34)c2c1`: the Cytotoxicity entry was “Toxic”.

A further assay concerns Leishmania infantum. As to the kind of experiment: In Vitro evaluation for the percentage of activity towards Leishmania infantum at 1.56 uM Concentration; Toxic upon mouse primary peritoneal macrophages. Format: functional, organism-based.
Conditions: not given
An outline of the steps:
as §1
`COc1ccc2nc3cc(Cl)ccc3c(NCCCCNCCCNc3c4ccc(Cl)cc4nc4ccc(OC)cc34)c2c1`: the Cytotoxicity result was “Toxic”.

For the next assay, the system named is Leishmania infantum. As to the kind of experiment: Percentage of activity against Leishmania infantum at 12.5 uM Concentration; Toxic upon mouse primary peritoneal macrophages. Format: functional, organism-based.
Conditions: not given
An outline of the steps: as §1
`COc1ccc2nc3cc(Cl)ccc3c(NCCCCNCCCNc3c4ccc(Cl)cc4nc4ccc(OC)cc34)c2c1`: the Cytotoxicity entry is “Toxic”.

The next assay relates to MRC5. In words: Cytotoxicity on MRC-5 cells at 12.5 uM. It is filed as functional. To be noted: Homo sapiens. An outline of the steps: (§2)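 MRC-5 human diploid embryonic lung cells seeded at 5 000/well, washed after 24 h, then given 2-fold drug dilutions (25, 12.5, 6.25, 3.13 µM) in RPMI + 5% FCS, final DMSO below 0.5%. Incubated 7 days at 37 °C, 5% CO2. MTT colorimetric read-out, scored as % reduction of absorbance at 540 nm versus untreated controls.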
`COc1ccc2nc3cc(Cl)ccc3c(NCCCCNCCCNc3c4ccc(Cl)cc4nc4ccc(OC)cc34)c2c1` returned a cytotoxicity at 12.5 µM of 100%.

The subject of the next assay is MRC5. In words: Cytotoxicity on MRC-5 cells at 25 uM. Format: functional. Conditions: Homo sapiens. An outline of the steps: as §2
Regarding `COc1ccc2nc3cc(Cl)ccc3c(NCCCCNCCCNc3c4ccc(Cl)cc4nc4ccc(OC)cc34)c2c1`, the cytotoxicity at 25 µM stood at 100%.

In the next assay the test system is MRC5. As to the kind of experiment: Cytotoxicity on MRC-5 cells at 3.13 uM. Format: functional. To be noted: Homo sapiens. An outline of the steps: as §2
For `COc1ccc2nc3cc(Cl)ccc3c(NCCCCNCCCNc3c4ccc(Cl)cc4nc4ccc(OC)cc34)c2c1`, the cytotoxicity at 3.13 µM stood at 100%.

A further assay concerns MRC5. In words: Cytotoxicity on MRC-5 cells at 6.25 uM. It is filed as functional. To be noted: Homo sapiens. An outline of the steps:
as §2
In turn, `COc1ccc2nc3cc(Cl)ccc3c(NCCCCNCCCNc3c4ccc(Cl)cc4nc4ccc(OC)cc34)c2c1` yielded a cytotoxicity at 6.25 µM of 100%.

Another assay has as its system Plasmodium falciparum. In words: In vitro sensitivity for Plasmodium falciparum FcB1R. It is filed as functional, organism-based.
Conditions: not given
An outline of the steps:
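Asynchronous P. falciparum cultures in human erythrocytes (0.5% parasitemia, 1% haematocrit) exposed to serially diluted drug for 24 h at 37 °C. [3H]hypoxanthine (0.5 µCi/well) then added for a further 24 h. Uptake compared with drug-free controls on the same plate. IC50 taken from the concentration–response curve, averaged over independent experiments. DMSO ≤0.1%.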
The compound `COc1ccc2nc3cc(Cl)ccc3c(NCCCCNCCCNc3c4ccc(Cl)cc4nc4ccc(OC)cc34)c2c1` showed an IC50 of 61 nM. That is a double-digit nanomolar value.

The next assay concerns Trypanosoma cruzi. In words: In Vitro evaluation for the percentage of activity towards Trypanosoma cruzi at 1.56 uM Concentration; Toxic upon mouse primary peritoneal macrophages. Format: functional.
Conditions: not given
An outline of the steps:
(§3)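 Mouse peritoneal macrophages, 30 000/well, infected after 24 h with about 100 000 T. cruzi trypomastigotes per well plus 2-fold drug dilutions (12.5–1.56 µM). Incubated 4 days at 37 °C, 5% CO2. Methanol-fixed, Giemsa-stained and scored microscopically as % reduction of total parasite load (free trypomastigotes plus intracellular amastigotes) versus untreated controls.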
With `COc1ccc2nc3cc(Cl)ccc3c(NCCCCNCCCNc3c4ccc(Cl)cc4nc4ccc(OC)cc34)c2c1`, the Cytotoxicity entry is “Toxic”.

The next assay has as its system Trypanosoma cruzi. In words: Percentage of activity against Trypanosoma cruzi at 12.5 uM; Toxic upon mouse primary peritoneal macrophages. It is filed as functional, organism-based.
Conditions: not given
An outline of the steps:
as §3
Regarding `COc1ccc2nc3cc(Cl)ccc3c(NCCCCNCCCNc3c4ccc(Cl)cc4nc4ccc(OC)cc34)c2c1`, the Cytotoxicity entry was “Toxic”.

A further assay concerns Trypanosoma cruzi. In words: In Vitro evaluation for the percentage of activity towards Trypanosoma cruzi at 3.13 uM Concentration; Toxic upon mouse primary peritoneal macrophages.
Conditions: not given
Format: functional, organism-based. An outline of the steps: as §3
On to `COc1ccc2nc3cc(Cl)ccc3c(NCCCCNCCCNc3c4ccc(Cl)cc4nc4ccc(OC)cc34)c2c1`, for which the Cytotoxicity result was “Toxic”.

For another assay, the system named is Trypanosoma cruzi. In words: In Vitro evaluation for the percentage of activity towards Trypanosoma cruzi at 6.25 uM Concentration; Toxic upon mouse primary peritoneal macrophages. It is filed as functional, organism-based.
Conditions: not given
An outline of the steps:
as §3
On to `COc1ccc2nc3cc(Cl)ccc3c(NCCCCNCCCNc3c4ccc(Cl)cc4nc4ccc(OC)cc34)c2c1`, for which the Cytotoxicity result was “Toxic”.

A further assay relates to Trypanosoma brucei. In words: Percentage of activity against Trypanosoma brucei at 6.25 uM. Format: functional.
Conditions: not given
An outline of the steps: (§4)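 Bloodstream-form T. brucei in HMI-9 medium, 10 000 parasites/well, exposed to 12.5, 6.25, 3.13 and 1.56 µM drug for 4 days. Read-out is % inhibition of parasite multiplication. Macrophage toxicity judged on mouse primary peritoneal macrophages.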
Turning to `COc1ccc2nc3cc(Cl)ccc3c(NCCCCNCCCNc3c4ccc(Cl)cc4nc4ccc(OC)cc34)c2c1`, the “Inhibition of parasite multiplication” value is listed as 100%.

Another assay has as its system Trypanosoma brucei. As to the kind of experiment: Percentage of activity against Trypanosoma brucei at 12.5 uM. It is filed as functional.
Conditions: not given
An outline of the steps: as §4
`COc1ccc2nc3cc(Cl)ccc3c(NCCCCNCCCNc3c4ccc(Cl)cc4nc4ccc(OC)cc34)c2c1`: the “Inhibition of parasite multiplication” value is given as 100%.

The next assay concerns Trypanosoma brucei. In words: Percentage of activity against Trypanosoma brucei at 1.56 uM. Format: functional.
Conditions: not given
An outline of the steps: as §4
Regarding `COc1ccc2nc3cc(Cl)ccc3c(NCCCCNCCCNc3c4ccc(Cl)cc4nc4ccc(OC)cc34)c2c1`, the “Percent inhibition of parasite multiplication” value turned out to be 100%.

The subject of a further assay is Trypanosoma brucei. In words: Percentage of activity against Trypanosoma brucei at 3.13 uM. Format: functional.
Conditions: not given
An outline of the steps: as §4
Compound `COc1ccc2nc3cc(Cl)ccc3c(NCCCCNCCCNc3c4ccc(Cl)cc4nc4ccc(OC)cc34)c2c1` showed a Parasite growth inhibition of 100%.
